Assay results pooled from the literature.
Protocols differ between the studies behind these lines.
Effect on: binding
MET: Hepatocyte growth factor receptor (MET, Homo sapiens, UniProt P08581)
Tumor necrosis factor receptor superfamily member 9: Tumor necrosis factor receptor superfamily member 9 (Homo sapiens, UniProt Q07011)

SMILES	target	technique	pH	notes	Kd [nM]
CCCCC/C=C\C/C=C\C/C=C\C/C=C\CCCC(=O)O	Nuclear receptor subfamily 4 group A member 2 (Homo sapiens, UniProt P43354)	fluorescence	–	–	58000
CN1CN(c2ccccc2)C2(CCN(CCCC(=O)c3ccc(F)cc3)CC2)C1=O	D(2) dopamine receptor (Drd2, Rattus norvegicus, UniProt P61169)	radioligand	–	cell membranes	0.09
CC(C)C[C@H](NC(=O)[C@@H]1CCCN1C(=O)[C@H](Cc1ccccc1)NC(=O)[C@H](CCC(=O)O)NC(=O)[C@@H](N)CC(N)=O)C(=O)N[C@@H](CS)C(=O)N[C@@H](CO)C(=O)N[C@@H](CC(C)C)C(=O)N1CCC[C@H]1C(=O)N[C@@H](CCC(=O)O)C(=O)NCC(=O)O	Ubiquitin carboxyl-terminal hydrolase 7 (USP7, Homo sapiens, UniProt Q93009)	ITC	pH 8	–	118000
CC(c1ccccc1)n1cc(-c2ccccn2)c(=O)[nH]c1=O (stereo not shown)	MET	–	–	–	5010
CCCC[C@@H]1NC(=O)[C@H](Cc2ccc(O)cc2)NC(=O)[C@@H]2CCCN2C(=O)[C@H](CC(=O)O)NC(=O)[C@H](C)NC(=O)[C@H](Cc2ccccc2)NC(=O)[C@@H]2CSCCC(=O)N3CN(CN(C3)C(=O)CCSC[C@H](NC(C)=O)C(=O)N[C@@H](CC(C)(C)C)C(=O)N3CCC[C@H]3C(=O)N[C@@H](CCC(=O)O)C(=O)N[C@H](CCCCNC(=O)CCc3cn(CCOCCOCCOCCOCCOCCC(=O)N[C@H]4CSCCC(=O)N5CN6CN(C5)C(=O)CCSC[C@H](NC(=O)[C@@H](CC(=O)O)NC(=O)[C@H](Cc5cccc7ccccc57)NC(=O)[C@@H]5CCCN5C4=O)C(=O)N[C@@H](CCSC)C(=O)N[C@@H](CCCCNC(=N)N)C(=O)N[C@@H](CC(=O)O)C(=O)N[C@@H](Cc4c[nH]c5ccccc45)C(=O)N[C@@H](CO)C(=O)N[C@@H]([C@@H](C)O)C(=O)N4CCC[C@H]4C(=O)N4C[C@H](O)C[C@H]4C(=O)N[C@@H](Cc4c[nH]c5ccccc45)C(=O)N[C@H](C(N)=O)CSCCC6=O)nn3)C(=O)N3CCC[C@H]3C(=O)N[C@@H](Cc3ccc(O)cc3)C(=O)N2)C(=O)CCSCCNC1=O	Tumor necrosis factor receptor superfamily member 9	SPR	–	–	30
C[C@@H](c1ccccc1)n1cc(-c2cc(F)cc(F)c2)c(=O)[nH]c1=O	MET	–	–	–	1000
CCCC[C@@H]1NC(=O)[C@H](Cc2ccc(O)cc2)NC(=O)[C@@H]2CCCN2C(=O)[C@H](CC(=O)O)NC(=O)[C@H](C)NC(=O)[C@H](Cc2ccccc2)NC(=O)[C@@H]2CSCCC(=O)N3CN(CN(C3)C(=O)CCSC[C@@H](C(N)=O)NC1=O)C(=O)CCSCCC(=O)N[C@@H](CC(C)(C)C)C(=O)N1CCC[C@H]1C(=O)N[C@@H](CCC(=O)O)C(=O)N[C@H](CCCCNC(=O)CCc1cn(CCOCCOCCOCCOCCOCCC(=O)N[C@H]3CSCCC(=O)N4CN5CN(C4)C(=O)CCSC[C@H](NC(=O)[C@@H](CC(=O)O)NC(=O)[C@H](Cc4cccc6ccccc46)NC(=O)[C@@H]4CCCN4C3=O)C(=O)N[C@@H](CCSC)C(=O)N[C@@H](CCCCNC(=N)N)C(=O)N[C@@H](CC(=O)O)C(=O)N[C@@H](Cc3c[nH]c4ccccc34)C(=O)N[C@@H](CO)C(=O)N[C@@H]([C@@H](C)O)C(=O)N3CCC[C@H]3C(=O)N3C[C@H](O)C[C@H]3C(=O)N[C@@H](Cc3c[nH]c4ccccc34)C(=O)N[C@H](C(N)=O)CSCCC5=O)nn1)C(=O)N1CCC[C@H]1C(=O)N[C@@H](Cc1ccc(O)cc1)C(=O)N2	Tumor necrosis factor receptor superfamily member 9	SPR	–	–	12
CCCCC1(CCCCCCCCCCCCC(=O)O)OCC(C)(C)N1[O] (stereo not shown)	kcsA (Streptomyces lividans, UniProt P0A334)	–	–	–	100 to 1000
CCCC[C@@H]1NC(=O)[C@H](Cc2ccc(O)cc2)NC(=O)[C@@H]2CCCN2C(=O)[C@H](CC(=O)O)NC(=O)[C@H](C)NC(=O)[C@H](Cc2ccccc2)NC(=O)[C@@H]2CSCCC(=O)N3CN(CN(C3)C(=O)CCSC[C@@H](C(=O)N[C@@H](C)C(N)=O)NC1=O)C(=O)CCSC[C@H](NC(C)=O)C(=O)N[C@@H](CC(C)(C)C)C(=O)N1CCC[C@H]1C(=O)N[C@@H](CCC(=O)O)C(=O)N[C@H](CCCCNC(=O)CCc1cn(CCOCCOCCOCCOCCOCCC(=O)N[C@H]3CSCCC(=O)N4CN5CN(C4)C(=O)CCSC[C@H](NC(=O)CNC(=O)[C@H](Cc4ccccc4)NC(=O)[C@@H]4CCCN4C3=O)C(=O)N[C@@H](CCSC)C(=O)N[C@@H](CCCCNC(=N)N)C(=O)N[C@@H](CC(=O)O)C(=O)N[C@@H](Cc3c[nH]c4ccccc34)C(=O)N[C@@H](CO)C(=O)N[C@@H]([C@@H](C)O)C(=O)N3CCC[C@H]3C(=O)N3C[C@H](O)C[C@H]3C(=O)N[C@@H](Cc3c[nH]c4ccccc34)C(=O)N[C@H](C(N)=O)CSCCC5=O)nn1)C(=O)N1CCC[C@H]1C(=O)N[C@@H](Cc1ccc(O)cc1)C(=O)N2	Tumor necrosis factor receptor superfamily member 9	SPR	–	–	3.7
CC(c1ccccc1)n1cc(-c2c(F)ccc3cn[nH]c23)c(=O)[nH]c1=O (stereo not shown)	MET	–	–	–	398
